# Results from different studies.
# Each line is one published result; the experiments were not run side by side.
# ABL1 non-phosphorylated: Tyrosine-protein kinase ABL1, non-phosphorylated (ABL1, Homo sapiens, UniProt P00519)
# ABL1 F317L: Tyrosine-protein kinase ABL1 (ABL1, Homo sapiens, UniProt P00519, F317L)
SMILES,target,effect on,action,technique,concentration,measurement,value
CCCCC(=O)Nc1ccc(-c2ccc3ncn(CCC)c(=O)c3c2)cn1,ABL1 non-phosphorylated,binding,,competition with immobilised ligand,0.5 µM,remaining binding,85%
[2H]c1cc(C)c(NC(=O)c2cnc(Nc3cc(N4CC[C@@H](O)C4)nc(C)n3)s2)c(Cl)c1,"Tyrosine-protein kinase ABL1 (ABL1, Homo sapiens, UniProt P00519)",enzyme activity,inhibitor,,1 nM,inhibition,87%
COc1ccc2oc(-c3ccc4nc(N)oc4c3)c/c(=N\c3ccccc3NC(=O)CCN)c2c1,"Tyrosine-protein kinase ABL1 (ABL1, Homo sapiens, UniProt P00519, T315I)",cell-free assay,,,1 µM,remaining signal,103%
Cc1ccc(NC(=O)c2ccnc(C(F)(F)F)c2)cc1-c1cc(OCCO)nc(N2CCOCC2)c1,"Tyrosine-protein kinase ABL1 (ABL1, Homo sapiens, UniProt P00519, M351T)",binding,,,1 µM,remaining binding,100%
N#Cc1ccc(NC(=O)Nc2ccccc2)cc1,"Tyrosine-protein kinase ABL1, phosphorylated (ABL1, Homo sapiens, UniProt P00519, T315I)",cell-free assay,,competition with immobilised ligand,25 µM,remaining binding,100%
CO[C@@H]1[C@H](N(C)C(=O)c2ccccc2)C[C@H]2O[C@]1(C)n1c3ccccc3c3c4c(c5c6ccccc6n2c5c31)C(=O)NC4,"Tyrosine-protein kinase ABL1, non-phosphorylated (ABL1, Homo sapiens, UniProt P00519, Q252H)",enzyme activity,inhibitor,,1 µM,inhibition,0%
C[C@H]1CC[C@H](n2c3cnccc3c3cnc(Nc4ccc5c(n4)CCN(C(=O)CO)C5)nc32)CC1,ABL1 non-phosphorylated,binding,,competition with immobilised ligand,1 µM,remaining binding,56%
CC#CC(=O)N1CCC[C@H]1c1nc(-c2ccc(C(=O)Nc3ccccn3)cc2)c2c(N)nccn12,"Tyrosine-protein kinase ABL1, phosphorylated (ABL1, Homo sapiens, UniProt P00519, Y253F)",enzyme activity,inhibitor,,1 µM,inhibition,22%
CN1CCN(C(=O)c2ccc(NC(=O)Nc3ccc(N(C)c4ccnc(Nc5ccc(CS(C)(=O)=O)cc5)n4)cc3)cc2)CC1,"Tyrosine-protein kinase ABL1, phosphorylated (ABL1, Homo sapiens, UniProt P00519, E255K)",binding,,competition with immobilised ligand,1 µM,remaining binding,38%
C1=C/COCc2cc(ccc2OCCN2CCCC2)Nc2nccc(n2)-c2cccc(c2)COC/1,ABL1 F317L,binding,,,0.1 µM,remaining binding,58%
COc1ccc2[nH]c3c4[nH]c5ccc(OC)cc5c4c4c(c3c2c1)C(=O)NC4=O,ABL1 F317L,binding,,,1 µM,remaining binding,84%
C=CC(=O)N1CCC([C@@H]2CCNc3c(C(N)=O)c(-c4ccc(Oc5ccccc5)cc4)nn32)CC1,"Tyrosine-protein kinase ABL1, non-phosphorylated (ABL1, Homo sapiens, UniProt P00519, H396P)",enzyme activity,inhibitor,,1 µM,inhibition,5%
